Reference: ChEMBL document CHEMBL5058577, “EUbOPEN Chemogenomics Library 2 (Multiplex)” (2022)

Tested on: U2OS
Assay: Multiplex assay against U2OS
Format: toxicity, cell-based
Details: human
Method in brief: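 At seeding, live cells were stained with Hoechst33342, BioTracker Green Microtubule Cytoskeleton Dye, MitoTracker Red and Annexin V Alexa Fluor 680. After compound addition they were imaged on a CQ1 microscope at 37°C and 5% CO2, and CellPathfinder machine-learning gating sorted them into Hoechst high-intensity objects or normal cells, with normal cells further split into healthy, pyknosed or fragmented nuclei and pyknosed cells into mitotic or apoptotic. Tubulin, mitochondrial-mass and membrane-permeability phenotypes are given as per cents of cells with healthy nuclei.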

[1] = 12 h, 1 µM, compound concentration 1 uM, replicate 1
[2] = 12 h, 1 µM, compound concentration 1 uM, replicate 2
[3] = 12 h, 10 µM, compound concentration 10 uM, replicate 1
[4] = 12 h, 10 µM, compound concentration 10 uM, replicate 2
[5] = 24 h, 1 µM, compound concentration 1 uM, replicate 1
[6] = 24 h, 1 µM, compound concentration 1 uM, replicate 2
[7] = 24 h, 10 µM, compound concentration 10 uM, replicate 1
[8] = 24 h, 10 µM, compound concentration 10 uM, replicate 2
[9] = 48 h, 1 µM, compound concentration 1 uM, replicate 1
[10] = 48 h, 1 µM, compound concentration 1 uM, replicate 2
[11] = 48 h, 10 µM, compound concentration 10 uM, replicate 1
[12] = 48 h, 10 µM, compound concentration 10 uM, replicate 2

CN1CCC(C(=O)c2cccc(NC(=O)c3c(F)cc(F)cc3F)n2)CC1 was tested, and the “Population Apoptotic (%)” value [1] was 90%, the “Population Fragmented Nuclei (%)” value [1] was 20% and the “Population Healthy Nuclei (%)” value [1] was 70%. The “Population Hoechst High Intensity Objects (%)” value [1] was 2%, the “Population Membrane Permeable-Phenotype (%)” value [1] was 8% and the “Population Mitochondria Different-Phenotype (%)” value [1] was 3%. The “Population Mitotic Cells (%)” value [1] was 10%, the “Population Normal (%)” value [1] was 97% and the “Population Pyknosed Nuclei (%)” value [1] was 9%. For the same molecule, the “Population Tubulin-Different-Phenotype (%)” value [1] was 5%, the “Total Cell Count” value [1] was 218 and the “Population Apoptotic (%)” value [2] was 57%. The “Population Healthy Nuclei (%)” value [2] was 71%, the “Population Hoechst High Intensity Objects (%)” value [2] was 1% and the “Population Membrane Permeable-Phenotype (%)” value [2] was 9%. For the same molecule, the “Population Mitochondria Different-Phenotype (%)” value [2] was 11%, the “Population Mitotic Cells (%)” value [2] was 42% and the “Population Normal (%)” value [2] was 98%. The “Population Pyknosed Nuclei (%)” value [2] was 7%, the “Population Tubulin-Different-Phenotype (%)” value [2] was 6% and the “Total Cell Count” value [2] was 89. For the same molecule, the “Population Apoptotic (%)” value [3] was 65%, the “Population Fragmented Nuclei (%)” value [3] was 27% and the “Population Healthy Nuclei (%)” value [3] was 63%. The “Population Hoechst High Intensity Objects (%)” value [3] was 1%, the “Population Membrane Permeable-Phenotype (%)” value [3] was 14% and the “Population Mitochondria Different-Phenotype (%)” value [3] was 13%. The “Population Mitotic Cells (%)” value [3] was 34%, the “Population Normal (%)” value [3] was 98% and the “Population Pyknosed Nuclei (%)” value [3] was 9%. For the same molecule, the “Population Tubulin-Different-Phenotype (%)” value [3] was 12%, the “Total Cell Count” value [3] was 270 and the “Population Apoptotic (%)” value [4] was 64%. The “Population Fragmented Nuclei (%)” value [4] was 14%, the “Population Healthy Nuclei (%)” value [4] was 68% and the “Population Membrane Permeable-Phenotype (%)” value [4] was 15%. For the same molecule, the “Population Mitochondria Different-Phenotype (%)” value [4] was 18%, the “Population Mitotic Cells (%)” value [4] was 35% and the “Population Pyknosed Nuclei (%)” value [4] was 16%. The “Population Tubulin-Different-Phenotype (%)” value [4] was 15%, the “Total Cell Count” value [4] was 103 and the “Population Apoptotic (%)” value [5] was 85%. For the same molecule, the “Population Fragmented Nuclei (%)” value [5] was 22%, the “Population Healthy Nuclei (%)” value [5] was 67% and the “Population Hoechst High Intensity Objects (%)” value [5] was 2%. The “Population Membrane Permeable-Phenotype (%)” value [5] was 4%, the “Population Mitochondria Different-Phenotype (%)” value [5] was 3% and the “Population Mitotic Cells (%)” value [5] was 14%. The “Population Normal (%)” value [5] was 97%, the “Population Pyknosed Nuclei (%)” value [5] was 9% and the “Population Tubulin-Different-Phenotype (%)” value [5] was 3%. The “Total Cell Count” value [5] was 284, the “Population Apoptotic (%)” value [6] was 72% and the “Population Fragmented Nuclei (%)” value [6] was 18%. For the same molecule, the “Population Healthy Nuclei (%)” value [6] was 71%, the “Population Hoechst High Intensity Objects (%)” value [6] was 0% and the “Population Membrane Permeable-Phenotype (%)” value [6] was 6%. For the same molecule, the “Population Mitochondria Different-Phenotype (%)” value [6] was 10%, the “Population Mitotic Cells (%)” value [6] was 27% and the “Population Normal (%)” value [6] was 99%. The “Population Tubulin-Different-Phenotype (%)” value [6] was 0%, the “Total Cell Count” value [6] was 113 and the “Population Apoptotic (%)” value [7] was 82%. The “Population Fragmented Nuclei (%)” value [7] was 21%, the “Population Healthy Nuclei (%)” value [7] was 68% and the “Population Hoechst High Intensity Objects (%)” value [7] was 2%. The “Population Membrane Permeable-Phenotype (%)” value [7] was 8%, the “Population Mitochondria Different-Phenotype (%)” value [7] was 9% and the “Population Mitotic Cells (%)” value [7] was 17%. The “Population Normal (%)” value [7] was 97%, the “Population Pyknosed Nuclei (%)” value [7] was 9% and the “Population Tubulin-Different-Phenotype (%)” value [7] was 5%. For the same molecule, the “Total Cell Count” value [7] was 298, the “Population Apoptotic (%)” value [8] was 66% and the “Population Fragmented Nuclei (%)” value [8] was 15%. For the same molecule, the “Population Hoechst High Intensity Objects (%)” value [8] was 5%, the “Population Membrane Permeable-Phenotype (%)” value [8] was 10% and the “Population Mitochondria Different-Phenotype (%)” value [8] was 15%. For the same molecule, the “Population Mitotic Cells (%)” value [8] was 33%, the “Population Normal (%)” value [8] was 94% and the “Population Pyknosed Nuclei (%)” value [8] was 15%. For the same molecule, the “Population Tubulin-Different-Phenotype (%)” value [8] was 10%, the “Total Cell Count” value [8] was 126 and the “Population Apoptotic (%)” value [9] was 100%. For the same molecule, the “Population Fragmented Nuclei (%)” value [9] was 17%, the “Population Healthy Nuclei (%)” value [9] was 70% and the “Population Hoechst High Intensity Objects (%)” value [9] was 2%. For the same molecule, the “Population Membrane Permeable-Phenotype (%)” value [9] was 4%, the “Population Mitochondria Different-Phenotype (%)” value [9] was 1% and the “Population Mitotic Cells (%)” value [9] was 0%. For the same molecule, the “Population Normal (%)” value [9] was 97%, the “Population Pyknosed Nuclei (%)” value [9] was 11% and the “Population Tubulin-Different-Phenotype (%)” value [9] was 2%. For the same molecule, the “Total Cell Count” value [9] was 394, the “Population Apoptotic (%)” value [10] was 89% and the “Population Fragmented Nuclei (%)” value [10] was 29%. For the same molecule, the “Population Healthy Nuclei (%)” value [10] was 57%, the “Population Hoechst High Intensity Objects (%)” value [10] was 5% and the “Population Membrane Permeable-Phenotype (%)” value [10] was 12%. For the same molecule, the “Population Mitochondria Different-Phenotype (%)” value [10] was 8%, the “Population Mitotic Cells (%)” value [10] was 10% and the “Population Normal (%)” value [10] was 94%. For the same molecule, the “Population Pyknosed Nuclei (%)” value [10] was 13%, the “Population Tubulin-Different-Phenotype (%)” value [10] was 4% and the “Total Cell Count” value [10] was 149. The “Population Apoptotic (%)” value [11] was 85%, the “Population Fragmented Nuclei (%)” value [11] was 18% and the “Population Healthy Nuclei (%)” value [11] was 69%. For the same molecule, the “Population Hoechst High Intensity Objects (%)” value [11] was 3%, the “Population Membrane Permeable-Phenotype (%)” value [11] was 8% and the “Population Mitochondria Different-Phenotype (%)” value [11] was 3%. For the same molecule, the “Population Mitotic Cells (%)” value [11] was 14%, the “Population Normal (%)” value [11] was 96% and the “Population Pyknosed Nuclei (%)” value [11] was 12%. The “Population Tubulin-Different-Phenotype (%)” value [11] was 3%, the “Total Cell Count” value [11] was 398 and the “Population Fragmented Nuclei (%)” value [12] was 15%. For the same molecule, the “Population Membrane Permeable-Phenotype (%)” value [12] was 16%, the “Population Mitochondria Different-Phenotype (%)” value [12] was 10% and the “Population Pyknosed Nuclei (%)” value [12] was 14%. The “Population Tubulin-Different-Phenotype (%)” value [12] was 8% and the “Total Cell Count” value [12] was 189.
